# Test results published in ChEMBL document CHEMBL1140863, “Synthesis and evaluation of novel chloropyridazine derivatives as potent human rhinovirus (HRV) capsid-binding inhibitors” (Bioorg Med Chem, 2009).
# Key:
# [1] = test system: rhinovirus A2; test: Antiviral activity against HRV2 in human KB cells assessed as cytopathic effect by neutral red uptake assay; type: functional, organism-based; details: Rhinovirus A
# Outline: (§1)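 Cell-culture cytopathic-effect assays run in parallel on strains HRV-2 and HRV-14, each read both visually and by neutral red uptake. Antiviral EC50 and cytotoxic CC50 are expressed in µg/ml.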
# [2] = Selectivity index, ratio of CC50 for human KB cells to EC50 for HRV14 by visual assay
# Outline: (§2)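 Cell-culture cytopathic-effect (CPE) assays against HRV-2 and HRV-14. Antiviral EC50 and cytotoxic CC50 were each taken in µg/ml, with inhibition read either visually or by neutral red uptake. SI = CC50/EC50 for each read-out. Where viral CPE could not be told apart from drug cytotoxicity, this was flagged in a footnote.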
# [3] = test system: rhinovirus A2; test: Antiviral activity against HRV2 in human KB cells assessed as cytopathic effect by visual assay; type: functional, organism-based; details: Rhinovirus A; outline: as §1
# [4] = test system: rhinovirus B14; test: Antiviral activity against HRV14 in human KB cells assessed as cytopathic effect by visual assay; type: functional, organism-based; details: Rhinovirus B; outline: as §1
# [5] = Selectivity index, ratio of CC50 for human KB cells to EC50 for HRV14 by neutral red uptake assay; outline: as §2
# [6] = Cytotoxicity against human KB cells by neutral red uptake assay; type: cell-based; outline: as §1
# [7] = Cytotoxicity against human KB cells by visual assay; type: cell-based; outline: as §1
# [8] = Selectivity index, ratio of CC50 for human KB cells to EC50 for HRV2 by visual assay; outline: as §2
# [9] = test system: rhinovirus B14; test: Antiviral activity against HRV14 in human KB cells assessed as cytopathic effect by neutral red uptake assay; type: functional, organism-based; details: Rhinovirus B; outline: as §1
# [10] = Selectivity index, ratio of CC50 for human KB cells to EC50 for HRV2 by neutral red uptake assay; outline: as §2
SMILES,EC50 [3] [µg/mL],EC50 [4] [µg/mL],EC50 [1] [µg/mL],Ratio CC50/EC50 [2],Ratio CC50/EC50 [5],CC50 [6] [µg/mL],CC50 [7] [µg/mL],Ratio CC50/EC50 [8],EC50 [9] [µg/mL],Ratio CC50/EC50 [10]
CCOC(=O)c1ccc(OCCC2CCN(c3ccc(C)nn3)CC2)cc1 [PIRODAVIR],< 0.0032,0.081,< 0.0032,>123,>1000,> 10,> 10,>3125,0.01,>3125
CCOC(=O)c1ccc(OCCC2CCN(c3ccnnc3Cl)CC2)nc1,< 0.032,< 0.032,< 0.032,>3125,>3125,> 100,> 100,>3125,< 0.032,>3125
COC(=O)c1ccc(OCCC2CCN(c3cc(Cl)nnc3Cl)CC2)cc1,0.31,7.1,0.1,8,,4.7,30,97,> 4.7,58
Clc1cc(N2CCN(CCOc3ccc(-n4cnnc4)cc3)CC2)c(Cl)nn1,> 100,12,> 42,3,2.5,39,35,,15,

# Continued, in another order:
EC50 [3] [µg/mL],EC50 [4] [µg/mL],SMILES,EC50 [1] [µg/mL],Ratio CC50/EC50 [2],Ratio CC50/EC50 [5],CC50 [6] [µg/mL],CC50 [7] [µg/mL],Ratio CC50/EC50 [8],EC50 [9] [µg/mL],Ratio CC50/EC50 [10]
5.7,0.15,CCCCc1ccc(OCCN2CCN(c3cc(Cl)nnc3Cl)CC2)cc1,> 1.9,120,3.5,1.9,10,1.8,0.55,
> 35,0.036,CCOc1ccc(OCCN2CCN(c3cc(Cl)nnc3Cl)CC2)cc1,> 12,972,>370,12,35,,< 0.032,
> 56,43,O=Cc1ccc(OCCN2CCN(c3cc(Cl)nnc3Cl)CC2)cc1,46,>2,,43,56,,> 43,1.1
